From ChEMBL document CHEMBL1153120, “Synthesis and antiplasmodial activity of novel 2,4-diaminopyrimidines” (Bioorg Med Chem Lett, 2010)
In brackets after ≈: the same amount, converted by molar mass.

Legend:
Plasmodium falciparum [1] = experiment: Antiplasmodial activity against Plasmodium falciparum Dd2; assay type: functional, organism-based
Method in brief: (§1)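 P. falciparum cultures (lab strain 3D7; multidrug-resistant Southeast Asian isolate Dd2) were exposed to compound for 72 h. Parasite viability was read out by DAPI staining.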

Cytochrome P450 2C9 = Cytochrome P450 2C9 (Homo sapiens, UniProt P11712); experiment: Inhibition of human CYP2C9; assay type: ADME
Chain of Cytochrome P450 2C9 (P11712 whole entry): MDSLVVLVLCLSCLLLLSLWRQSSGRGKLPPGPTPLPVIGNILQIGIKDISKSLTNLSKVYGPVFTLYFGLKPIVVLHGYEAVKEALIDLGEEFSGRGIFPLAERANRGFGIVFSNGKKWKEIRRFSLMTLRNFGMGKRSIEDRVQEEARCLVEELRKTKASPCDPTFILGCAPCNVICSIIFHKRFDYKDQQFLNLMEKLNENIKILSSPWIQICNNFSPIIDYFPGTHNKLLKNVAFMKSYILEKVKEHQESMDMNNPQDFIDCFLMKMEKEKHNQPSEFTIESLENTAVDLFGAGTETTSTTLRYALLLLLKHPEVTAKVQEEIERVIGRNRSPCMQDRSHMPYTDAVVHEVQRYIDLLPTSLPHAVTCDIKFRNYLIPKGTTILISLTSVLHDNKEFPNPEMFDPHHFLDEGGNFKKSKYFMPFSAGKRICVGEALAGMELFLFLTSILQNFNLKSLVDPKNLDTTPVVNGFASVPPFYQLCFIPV

[2] = Cytotoxicity against human RPTEC after 4 days by alamar blue assay; assay type: cell-based; details: RPTEC cells, read-out: LC50
Plasmodium falciparum [3] = experiment: Antiplasmodial activity against Plasmodium falciparum 3D7; assay type: functional, organism-based; method in brief: as §1
[4] = Lipophilicity, log D of the compound; assay type: physicochemical; details: octanol/water
Method in brief: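 Log D was measured at pH 7.4 as the partitioning of compound between an aqueous layer and a second phase.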

Cytochrome P450 3A4 = Cytochrome P450 3A4 (Homo sapiens, UniProt P08684); experiment: Inhibition of human CYP3A4; assay type: ADME
Chain of Cytochrome P450 3A4 (P08684 whole entry): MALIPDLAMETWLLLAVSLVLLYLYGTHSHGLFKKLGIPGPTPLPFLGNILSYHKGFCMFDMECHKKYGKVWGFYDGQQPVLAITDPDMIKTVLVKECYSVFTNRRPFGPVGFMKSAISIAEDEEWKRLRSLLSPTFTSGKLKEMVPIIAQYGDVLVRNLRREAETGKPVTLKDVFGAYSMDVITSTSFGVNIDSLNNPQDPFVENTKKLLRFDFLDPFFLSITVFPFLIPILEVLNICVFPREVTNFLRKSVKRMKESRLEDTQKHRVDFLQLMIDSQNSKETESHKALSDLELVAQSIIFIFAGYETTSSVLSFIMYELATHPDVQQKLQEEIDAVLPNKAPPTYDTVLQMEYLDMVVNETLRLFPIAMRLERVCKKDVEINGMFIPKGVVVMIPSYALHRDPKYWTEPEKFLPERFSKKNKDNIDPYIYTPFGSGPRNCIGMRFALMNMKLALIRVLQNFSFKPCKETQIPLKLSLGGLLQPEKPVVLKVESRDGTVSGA

[5] = Cytotoxicity against human NHDF after 4 days by alamar blue assay; assay type: cell-based; details: NHDF cells, read-out: LC50
[6] = Solubility at pH 7.4; assay type: physicochemical; details: buffer
Cytochrome P450 1A2 = molecular target: T1, Cytochrome P450 1A2 (Homo sapiens, UniProt P05177); experiment: Inhibition of human CYP1A2; assay type: ADME
T1 sequence (P05177 whole entry): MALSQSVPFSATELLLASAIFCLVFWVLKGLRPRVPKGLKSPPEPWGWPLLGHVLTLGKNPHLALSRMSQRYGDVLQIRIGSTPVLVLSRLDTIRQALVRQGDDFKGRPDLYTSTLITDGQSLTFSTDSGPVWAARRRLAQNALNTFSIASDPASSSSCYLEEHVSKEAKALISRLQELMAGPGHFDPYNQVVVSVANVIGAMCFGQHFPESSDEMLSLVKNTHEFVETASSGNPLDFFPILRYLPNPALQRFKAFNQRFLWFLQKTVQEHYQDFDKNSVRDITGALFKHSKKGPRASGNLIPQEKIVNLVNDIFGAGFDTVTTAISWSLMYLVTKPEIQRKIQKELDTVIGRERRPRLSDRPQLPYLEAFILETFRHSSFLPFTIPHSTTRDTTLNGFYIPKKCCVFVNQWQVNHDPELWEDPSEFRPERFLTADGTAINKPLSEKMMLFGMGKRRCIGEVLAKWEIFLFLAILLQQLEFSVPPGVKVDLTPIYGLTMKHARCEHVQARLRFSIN

Cytochrome P450 2D6 = Cytochrome P450 2D6 (Homo sapiens, UniProt P10635); experiment: Inhibition of human CYP2D6; assay type: ADME
Chain of Cytochrome P450 2D6 (P10635 whole entry): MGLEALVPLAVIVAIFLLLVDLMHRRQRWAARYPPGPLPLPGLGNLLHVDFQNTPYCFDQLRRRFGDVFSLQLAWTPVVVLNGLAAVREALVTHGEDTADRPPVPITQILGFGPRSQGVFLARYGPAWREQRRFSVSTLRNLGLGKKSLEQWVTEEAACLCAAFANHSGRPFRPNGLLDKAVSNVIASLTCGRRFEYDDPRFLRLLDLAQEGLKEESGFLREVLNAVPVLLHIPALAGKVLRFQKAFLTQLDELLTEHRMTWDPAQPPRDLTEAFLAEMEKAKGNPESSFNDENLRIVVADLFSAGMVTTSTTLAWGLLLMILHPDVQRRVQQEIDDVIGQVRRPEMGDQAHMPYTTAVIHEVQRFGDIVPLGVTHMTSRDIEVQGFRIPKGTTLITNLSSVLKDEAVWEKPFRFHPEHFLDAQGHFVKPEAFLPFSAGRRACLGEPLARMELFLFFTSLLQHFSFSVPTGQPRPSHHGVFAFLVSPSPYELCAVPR

Cytochrome P450 2C19 = Cytochrome P450 2C19 (Homo sapiens, UniProt P33261); experiment: Inhibition of human CYP2C19; assay type: ADME
Chain of Cytochrome P450 2C19 (P33261 whole entry): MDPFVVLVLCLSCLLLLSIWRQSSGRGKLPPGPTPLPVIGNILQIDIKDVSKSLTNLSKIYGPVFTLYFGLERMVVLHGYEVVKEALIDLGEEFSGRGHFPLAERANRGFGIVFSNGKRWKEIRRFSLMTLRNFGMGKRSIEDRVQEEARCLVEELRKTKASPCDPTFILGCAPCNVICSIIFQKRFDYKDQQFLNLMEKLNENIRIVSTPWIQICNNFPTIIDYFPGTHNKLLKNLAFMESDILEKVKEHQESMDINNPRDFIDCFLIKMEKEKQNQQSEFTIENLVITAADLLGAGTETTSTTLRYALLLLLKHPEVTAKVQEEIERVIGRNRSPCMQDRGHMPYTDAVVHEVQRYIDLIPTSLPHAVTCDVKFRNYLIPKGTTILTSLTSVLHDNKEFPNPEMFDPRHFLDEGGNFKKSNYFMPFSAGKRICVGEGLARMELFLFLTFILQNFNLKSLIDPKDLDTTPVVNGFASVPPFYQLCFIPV

Liver microsomes [7] = experiment: Intrinsic clearance in rat liver microsomes measured […]; assay type: ADME, Microsome
Liver microsomes [8] = experiment: Intrinsic clearance in human liver microsomes measured […]; assay type: ADME, Microsome
[9] = molecular target: Voltage-gated inwardly rectifying potassium channel KCNH2 (Homo sapiens, UniProt Q12809); experiment: Inhibition of human ERG channel
Chain of Voltage-gated inwardly rectifying potassium channel KCNH2 (Q12809 whole entry): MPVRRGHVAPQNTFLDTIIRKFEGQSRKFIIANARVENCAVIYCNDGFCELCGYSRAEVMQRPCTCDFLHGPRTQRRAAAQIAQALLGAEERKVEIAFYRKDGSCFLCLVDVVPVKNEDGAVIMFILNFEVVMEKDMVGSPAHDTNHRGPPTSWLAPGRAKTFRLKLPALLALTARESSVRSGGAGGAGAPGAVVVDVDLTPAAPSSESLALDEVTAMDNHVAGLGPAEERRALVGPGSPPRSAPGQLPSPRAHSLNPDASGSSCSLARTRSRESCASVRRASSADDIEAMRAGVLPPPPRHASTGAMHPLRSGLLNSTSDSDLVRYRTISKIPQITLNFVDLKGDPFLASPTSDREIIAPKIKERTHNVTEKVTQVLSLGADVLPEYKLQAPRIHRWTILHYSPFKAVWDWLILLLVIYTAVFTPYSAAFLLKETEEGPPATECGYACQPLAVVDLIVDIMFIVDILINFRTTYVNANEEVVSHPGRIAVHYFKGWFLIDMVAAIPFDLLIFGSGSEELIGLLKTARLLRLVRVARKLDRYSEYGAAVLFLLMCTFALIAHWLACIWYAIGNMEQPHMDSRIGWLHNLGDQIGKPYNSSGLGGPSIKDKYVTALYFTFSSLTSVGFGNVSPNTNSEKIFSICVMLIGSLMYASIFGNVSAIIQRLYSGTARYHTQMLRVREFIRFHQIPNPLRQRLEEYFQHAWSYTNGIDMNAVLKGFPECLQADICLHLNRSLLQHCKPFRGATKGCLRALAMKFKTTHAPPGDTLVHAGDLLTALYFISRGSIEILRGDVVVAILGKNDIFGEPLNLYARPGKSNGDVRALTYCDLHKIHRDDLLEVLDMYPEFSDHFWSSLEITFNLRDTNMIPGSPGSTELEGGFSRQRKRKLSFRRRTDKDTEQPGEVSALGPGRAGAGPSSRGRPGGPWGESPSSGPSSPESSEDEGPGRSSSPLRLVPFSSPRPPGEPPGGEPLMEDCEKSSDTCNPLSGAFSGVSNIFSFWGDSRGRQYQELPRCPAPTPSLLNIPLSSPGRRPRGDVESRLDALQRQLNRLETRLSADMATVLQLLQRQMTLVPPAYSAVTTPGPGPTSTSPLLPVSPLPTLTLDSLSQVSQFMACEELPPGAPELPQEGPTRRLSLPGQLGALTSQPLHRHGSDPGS

SMILES	EC50 (Plasmodium falciparum [1]) [nM]	EC50 (Plasmodium falciparum [3]) [nM]	other results
Cc1cc(NC2CCCCC2)nc(NCc2ccccc2)n1	250	80	IC50 (Cytochrome P450 2C9): > 5000 nM; CC50 at 96 h [2]: 7500 nM; logD [4]: 3.9; IC50 (Cytochrome P450 3A4): > 5000 nM; CC50 at 96 h [5]: 7500 nM; solubility [6]: 26 µg/mL (≈ 87.7 µM); IC50 (Cytochrome P450 1A2): 3100 nM; IC50 (Cytochrome P450 2D6): 4200 nM; IC50 (Cytochrome P450 2C19): > 5000 nM
Cc1cc(Nc2ccccc2)nc(N2CCCN(C)CC2)n1			logD [4]: 1.7
Cc1cc(NC2CCCCC2)nc(NC2CCCCC2)n1	210		
Cc1cc(N(C)C2CCCCC2)nc(N[C@@H](C)c2ccccc2)n1	690	590	
CCCCCCCNc1nc(C)cc(NC2CCCCC2)n1	210		
Cc1cc(NC(C)C)nc(NCC23CC4CC(CC(C4)C2)C3)n1	270		
Cc1cc(N2CCCN(C(=O)OC(C)(C)C)CC2)nc(NC2CCN(Cc3ccccc3)CC2)n1			logD [4]: 2.7
Cc1cc(N2CCCNCC2)nc(NC2CCN(Cc3ccccc3)CC2)n1			logD [4]: -0.15
Cc1cc(NC2CCN(Cc3ccccc3)CC2)nc(N2CCCN(C)CC2)n1			logD [4]: 1
Cc1cc(NC2CCN(Cc3ccccc3)CC2)nc(N2CCCN(C(=O)OC(C)(C)C)CC2)n1			logD [4]: 2.77
CCCCCCCNc1nc(C)cc(NC(C)C)n1	310		
FC(F)(F)c1cc(Nc2ccccc2)nc(NCc2ccccn2)n1			IC50 [9]: 40100 nM; clearance (Liver microsomes [7]): > 119 µL/min/mg; clearance (Liver microsomes [8]): > 99 µL/min/mg
Cc1cc(NC2CCCCC2)nc(Nc2ccccn2)n1	> 2000	> 1000	
Cc1cc(NC(C)C)nc(NC2CCCCC2)n1	390		
Cc1cc(Nc2ccccc2)nc(N2CCCN(C(=O)OC(C)(C)C)CC2)n1			logD [4]: 3.95
Cc1cc(NC2CCCCC2)nc(NC(C)C)n1	740		
Cc1cc(N(C)C2CCCCC2)nc(N(C)Cc2ccccc2)n1	> 10000	> 10000	
Cc1cc(NC(C)C)nc(NC(C)C)n1	4270		
Cc1cc(NC2CCCCC2)nc(NCCN2CCCC2)n1	2750		
Cc1cc(Nc2ccccc2)nc(N2CCCNCC2)n1			logD [4]: 0.51
Cc1cc(N2CCCN(C)CC2)nc(NC2CCN(Cc3ccccc3)CC2)n1			logD [4]: 1
Cc1cc(NC2CCN(Cc3ccccc3)CC2)nc(N2CCCNCC2)n1			logD [4]: -0.17
Cc1cc(NC2CCCCC2)nc(NCC23CC4CC(CC(C4)C2)C3)n1	370		
FC(F)(F)c1cc(Nc2ccncc2)nc(NCc2ccc3c(c2)OCO3)n1			IC50 [9]: 135000 nM
Cc1cc(NC(C)C)nc(NCCN2CCCC2)n1	> 5000		
FC(F)(F)c1cc(Nc2ccccc2)nc(NCc2ccncc2)n1			clearance (Liver microsomes [7]): > 119 µL/min/mg; clearance (Liver microsomes [8]): 56.2 µL/min/mg
Cc1cc(N(C)C2CCCCC2)nc(N[C@H](C)c2ccccc2)n1	940	630	

Further lines, with some results ahead:

EC50 (Plasmodium falciparum [1]) [nM]	EC50 (Plasmodium falciparum [3]) [nM]	SMILES	other results
930	780	COc1cc(CNc2nc(C)cc(NCc3ccccc3)n2)cc(OC)c1OC	
400	410	Cc1cc(NCc2ccccc2)nc(NCC23CC4CC(CC(C4)C2)C3)n1	
590	350	Cc1cc(Nc2ccccc2)nc(NCc2ccc3c(ccn3C)c2)n1	
250		Cc1cc(NC2CCCCC2)nc(NC2CCN(Cc3ccccc3)CC2)n1	
1500		Cc1cc(NC(C)C)nc(Nc2ccccc2)n1	
500	120	Cc1cc(NC2CCCCC2)nc(N[C@@H](C)c2ccccc2)n1	
1260	430	Cc1cc(NCc2ccccc2)nc(NC2CCCCC2)n1	
> 10000	> 10000	Cc1cc(NC2CCCCC2)nc(N(C)Cc2ccccc2)n1	
2140		Cc1cc(Nc2ccccc2)nc(NCc2ccccn2)n1	clearance (Liver microsomes [7]): 114 µL/min/mg; clearance (Liver microsomes [8]): 70 µL/min/mg
360	110	Cc1cc(Nc2ccccc2)nc(NCc2ccc3c(c2)OCO3)n1	IC50 [9]: 9500 nM; clearance (Liver microsomes [7]): > 119 µL/min/mg; clearance (Liver microsomes [8]): 31.3 µL/min/mg
1450	1080	Cc1cc(NCc2ccccc2)nc(NCCN2CCCC2)n1	
1220		Cc1cc(NC(C)C)nc(NCc2ccc3c(ccn3C)c2)n1	
200		Cc1cc(NC2CCCCC2)nc(NCc2ccc3c(c2)OCO3)n1	
90	120	Cc1cc(Nc2ccccc2)nc(NCc2ccccc2)n1	clearance (Liver microsomes [7]): > 119 µL/min/mg; clearance (Liver microsomes [8]): 55.2 µL/min/mg
810		Cc1cc(NC(C)C)nc(NC2CCN(Cc3ccccc3)CC2)n1	
840		Cc1cc(NC(C)C)nc(NCc2ccc3c(c2)OCO3)n1	
420	90	Cc1cc(NC2CCCCC2)nc(N[C@H](C)c2ccccc2)n1	
1920		COc1cc(CNc2nc(C)cc(NC(C)C)n2)cc(OC)c1OC	
1240	1460	Cc1cc(Nc2ccccc2)nc(NCCN2CCCC2)n1	
260		COc1cc(CNc2nc(C)cc(NC3CCCCC3)n2)cc(OC)c1OC	
160	160	Cc1cc(NCc2ccccc2)nc(NC2CCN(Cc3ccccc3)CC2)n1	
750	280	Cc1cc(Nc2ccccc2)nc(NC(C)C)n1	
230		Cc1cc(NC2CCCCC2)nc(Nc2ccccc2)n1	
1050	1430	Cc1cc(NCc2ccccc2)nc(NC(C)C)n1	
90	90	CCCCCCCNc1nc(C)cc(Nc2ccccc2)n1	
1020	680	Cc1cc(N(C)C2CCCCC2)nc(NCc2ccccc2)n1	
240		Cc1cc(NC2CCCCC2)nc(NCc2ccc3c(ccn3C)c2)n1	
350		Cc1cc(NC(C)C)nc(NCc2ccccc2)n1	
1020	850	Cc1cc(NCc2ccccc2)nc(Nc2ccccc2)n1	
